ALR inh = human ALR oxidase inhibition via reduced H2O2; P55789; purified ALR, DTT oxidation, H2O2 HRP-luminol luminescence; inhibition, % (no concentration beside the values); hit rate 3.8% among 290,000; AID 485317;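 active means mean replicate inhibition above about 79%, with every replicate also reaching it, limit read from the data; inconclusive means only one of the two criteria met; inactive means mean below limit and not every replicate reaching it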
Target sequence (P55789 whole entry, looked up): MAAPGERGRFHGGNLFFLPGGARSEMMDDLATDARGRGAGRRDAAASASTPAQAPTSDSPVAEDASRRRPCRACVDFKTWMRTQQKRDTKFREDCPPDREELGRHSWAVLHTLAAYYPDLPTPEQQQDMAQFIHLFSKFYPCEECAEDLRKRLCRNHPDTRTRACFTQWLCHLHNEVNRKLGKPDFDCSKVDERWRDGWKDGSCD
AI-2 QS mod = modulators of Vibrio harveyi AI-2 quorum sensing system. Vibrio harveyi JMH597 AI-2 luminescence/OD600 ratio, 9 h; stronger effect = lower value; strain lacks LuxN and CqsS sensors; 0 = neutral-control median. AID 2094. activity change, % at 7.5 µM. hit rate 0.4% among 300,000; in the data active means activity change below about -75%, passing the limit was not always enough; inconclusive means no clear call, values can overlap the other calls;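 further: luminescence divided by OD600 gain over 9 h not by final OD600 alone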
core dimer inh = blocks dimerization of HCV core protein; TR-FRET GST/Flag-core106 dimerization, 1536-well; inhibition, % at 5 µM; AID 1899; hit rate 0.33% among 300,000;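 active means inhibition above the mean of all tested compounds plus 3 SD, set per screening campaign, cut at about 45% in these data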
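test system = GST/Flag-tagged HCV core106 proteins | probe or stimulus = Eu donor and XL665 acceptor anti-tag antibodies | times = compound-protein-antibody incubation 4 h at 22.5 °C | signal = TR-FRET, excitation 340 nm, emission 617 and 671 nm | measure = percent inhibition of core106 dimerization signal | controls = wells lacking GST-core106 and wells with excess unlabelled core106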
PHOSPHO1 inh = PHOSPHO1 (human) inhibition; recombinant PHOSPHO1, absorbance phosphatase assay; Q8TCT1; hit rate 1.1% among 290,000; inhibition, % at 13.3 µM; in the data active means inhibition above about 60%
Target sequence (Q8TCT1 whole entry, looked up): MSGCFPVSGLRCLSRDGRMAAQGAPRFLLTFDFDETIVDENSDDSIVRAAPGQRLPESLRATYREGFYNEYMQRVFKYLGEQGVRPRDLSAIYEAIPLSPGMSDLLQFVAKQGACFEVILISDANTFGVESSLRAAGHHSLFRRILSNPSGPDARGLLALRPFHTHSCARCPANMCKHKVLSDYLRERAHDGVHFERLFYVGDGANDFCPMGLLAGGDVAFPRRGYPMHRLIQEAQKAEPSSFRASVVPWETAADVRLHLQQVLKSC
HSF-1 act = increases HSF-1 driven luciferase reporter signal | NIH3T3-HGL HSF-1 luciferase reporter, MG132, 8 h; 100% = twice DMSO control signal | activation, % at 9 µM | hit rate 1.7% among 300,000 | AID 504408;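 active means mean replicate activation of at least 50% with a set share of replicates each reaching 50%; inconclusive means only one of those two conditions met; inactive means mean below 50% and too few replicates reaching it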;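 further: 0% = median of the neutral control wells and 100% = twice that signal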
HSF1 inh = HSF1 inhibition; NIH3T3-HGL HSE-luciferase, MG132-induced, luminescence 8 h; stronger effect = lower value; AID 2098; hit rate 0.77% among 300,000; activity change, negative = inhibition, % at 7.5 µM (by protocol);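 active means more than half of replicate wells show activity change below -50%, luminescence cut by over half; inconclusive means some wells, but at most half, below -50%; inactive means no replicate well below -50%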;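 further: luciferase reports HSF-1 transcriptional activity via heat shock element; 0% = median of DMSO wells and -100% = zero luminescence signal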
The depositor's hits bear a star; ? = inconclusive; nt = no result shown. Rows were chosen to be rich in hits. Some 6.8% of all compounds tested hit in one or more screens of this group.

SMILES | ALR inh | AI-2 QS mod | core dimer inh | PHOSPHO1 inh | HSF-1 act | HSF1 inh
COc1ccc(CN2C(=O)C(Cc3ccccc3)Nc3ncnc(N4CCc5ccccc5C4)c32)cc1 (stereo not given) | 4 | 32 | 36 | nt | 71* | 48
C/C(=N\NC(=O)c1c(C)nc2ccccn12)c1ccc(C(C)(C)C)cc1 | -9 | 5 | -8 | 16 | -62 | -55*
CN(C)c1ccc(NC(N)=S)cc1 | 99* | 6 | -4 | -17 | -4 | -9
CCn1c(-c2csc3ccccc23)n[nH]c1=S | 2 | -4 | -10 | -6 | 0 | 2
CCNS(=O)(=O)c1ccc(NC(=S)N2CCc3ccccc32)cc1 | -15 | 20 | nt | 31 | 2 | 7
Cc1ccc(N2CCN(S(=O)(=O)c3ccc4oc(=O)ccc4c3)CC2)c(C)c1 | nt | -3 | 4 | 39 | 6 | 10
Cc1ccc(NC(=O)Nc2c(C)n(C)n(-c3ccccc3)c2=O)cc1 | 19 | 13 | 6 | 2 | 9 | -7
c1ccc(-c2nc(-c3nccc4ccccc34)oc2-c2ccccc2)cc1 | 0 | 13 | 4 | -74 | 31 | 5
CCn1c(=O)c(C(=O)Nc2ccccc2F)c(O)c2ccccc21 | -11 | 13 | 10 | 24 | -82 | -78*
Cc1ccc(C(=O)NCCc2nnc3ccc(SCC(=O)Nc4ccc(C)cc4C)nn23)cc1 | -6 | 13 | -2 | 7 | 0 | -11
COC(=O)c1c(C)oc2ccc(N(C(=O)c3ccncc3)S(=O)(=O)c3ccc4ccccc4c3)cc12 | -2 | 13 | 11 | 6 | 4 | -2
COc1ccc(Cl)cc1NC(=O)C(C)N(C)Cc1cccc(Cl)c1Cl (stereo not given) | nt | 20 | 2 | 1 | -4 | -4
COc1ccc(C(=O)NC(C(=O)NCCc2ccc3c(c2)OCCO3)C(C)C)cc1 (stereo not given) | -1 | 17 | 5 | 4 | -6 | 3
CC(C)(C)c1ccc(Cn2c(=O)cnc3ccccc32)cc1 | nt | 6 | 7 | -38 | -69 | -70*
COC(=O)c1ccc(NC(=O)CSc2n[nH]c(-c3ccncc3)n2)cc1 | 0 | 21 | -2 | 0 | -25 | -4
CCOC(=O)N1CCC(NC(=O)c2ccc3c(c2)N(C)C(=O)/C(=C/c2cccc(OC)c2)S3)CC1 | -1 | 14 | 4 | 32 | 37 | 18
Oc1c(CN2CCCCC2)cc(Br)c2cccnc12 | nt | -87* | -9 | -43 | -58 | -60*
OCCCc1nc2ccccc2n1CCc1ccccc1 | -6 | 37 | -2 | -4 | -1 | 3
O=C(NCc1ccc2c(c1)OCO2)c1ccc(Br)cc1 | -3 | -26 | 0 | -47 | 5 | 1
Cc1nnc(NC(=O)CSc2nnc(CC(=O)Nc3ccccc3Cl)n2C)s1 | 0 | 27 | -14 | -9 | 6 | -1
COC(=O)c1ccc(OCC(=O)NC2CCCCCC2)cc1 | -1 | -3 | -3 | 63* | 3 | 5
CCN(CC)C(=O)C(=O)N/N=C/c1ccc(C(=O)O)cc1 | nt | 8 | -1 | -1 | -12 | -3
O=C(/C=C/c1ccccc1)N1CCCN(C(=O)/C=C/c2ccccc2)CC1 | -5 | 21 | -2 | 27 | -7 | -3
O=C(NCc1cccnc1)c1sc2cc(Cl)ccc2c1Cl | 10 | 14 | 6 | 38 | 6 | 5
CC(C)(C)c1ccc(-c2nnc(SCC(=O)O)n2N)cc1 | 70 | 21 | -4 | 75* | -5 | -2
SMILES | ALR inh | AI-2 QS mod | core dimer inh | PHOSPHO1 inh | HSF-1 act | HSF1 inh
Cc1ccsc1/C=N/N1CCN(c2ccccn2)CC1 | 99* | 11 | -3 | 25 | 21 | 7
Oc1ccc(/C=N/N=C/c2ccc(O)c(O)c2)cc1O | 99* | 23 | -17 | nt | -7 | -5
C/C(=N/Nc1ccc([N+](=O)[O-])cc1)c1ccc(C)cc1C | 98* | 19 | 3 | -2 | 25 | 18
CCC(=O)Nc1nnc(C(C)(C)C)s1 | 98* | 12 | -1 | 38 | -10 | -1
O=C(NCc1ccc2c(c1)OCO2)c1cc2ncc(Br)cn2n1 | -9 | nt | 67* | 7 | nt | nt
S=c1[nH]nc(C2CCCCC2)n1/N=C/c1cccc(Br)c1 | nt | -6 | 13 | -7 | -44 | -28
Cc1ccc(S(=O)(=O)Nc2ccc(N(C)C)cc2)cc1 | 99* | 24 | -2 | 30 | 9 | -10
CCCOc1ccc(C(=O)ON=C2CCN(C)CC2)cc1 | -9 | 5 | -10 | -18 | -3 | -6
CCc1cc(=O)oc2cc(OCC(=O)N3CCC[C@H]3C(=O)O)ccc12 | -3 | 12 | 2 | 23 | -5 | -2
Cc1ccc(C(=O)OCC(=O)N(CC(C)C)c2c(N)n(Cc3ccccc3)c(=O)[nH]c2=O)o1 | -1 | 36 | 3 | nt | -5 | 3
Cc1ccc(NC(=O)c2cc(-n3cnnc3)ccc2Cl)cc1 | -7 | 6 | 0 | 6 | 1 | -10
O=C(OCCN1CCN(c2ncc(C(F)(F)F)cc2Cl)CC1)c1ccc(Cl)cc1 | -1 | 20 | 1 | -11 | -84 | -80*
CN(C)CCCN1c2ccccc2CCc2ccc(Cl)cc21 | 67 | -6 | -18 | -1 | -8 | -3
CCOC(=O)Cc1csc(NC(=O)CSc2nnc(-c3ccncc3)o2)n1 | 25 | 43 | 1 | 54 | 10 | 5
CC(=O)Nc1ccc(SCC(=O)Nc2sccc2C#N)cc1 | 99* | 21 | -1 | -26 | 14 | -1
CCCCCC(=O)Nc1nc(C)c(-c2csc(Nc3cc(Cl)ccc3C)n2)s1 | -1 | 22 | -44 | 70* | -4 | 1
Cc1ccc(NC2CCCN(C(=O)c3ccccc3N3CCOCC3)C2)cc1C (stereo not given) | 99* | 17 | 0 | 34 | 0 | 3
O=C1/C(=C/c2ccco2)CCc2ccccc21 | -6 | 17 | 3 | -2 | 17 | 5
COc1ccc(CCC(=O)NNC(=O)Nc2ccc(OC)c(OC)c2)cc1 | -18 | 13 | 12 | 16 | 14 | -9
CC1CC(Nc2ccccc2N)=CC(=O)O1 (stereo not given) | 86* | 12 | -1 | 14 | 17 | 4
Cc1nnc(SCC(=O)Nc2ccccc2C(=O)NC2CC2)s1 | -4 | 28 | -6 | -3 | 21 | -5
CN(C)c1ccc(NS(=O)(=O)c2ccc(-c3csnn3)cc2)cc1 | 99* | -11 | -1 | -4 | -33 | -35
O=C(O)c1cc(O)ccc1NC(=O)C(c1ccccc1)c1ccccc1 | 95* | 25 | 7 | 29 | 4 | -9
